According to the array DNA melting data of Ke et al. (doi:10.1101/2024.01.08.574731):

Columns and labels:
[1] = melting temperature; fluorescence melt of hairpins on a sequencing array, two-state fit, raised by 9.35 °C to match UV melts; conditions: sodium 0.088 M
Outline: (§1)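 Cy3 signals were normalised both to pre-quench Cy3 and to control constructs. They came from library hairpins carrying annealed Cy3 and quencher oligos on a sequenced MiSeq flow cell, imaged in 50 mM Na-HEPES pH 8.0, 25 mM NaCl, in 2.5 °C steps up to 60 °C. Bootstrapped two-state fits gave melting temperature and folding enthalpy, and four replicates were combined by inverse variance. Fitted temperatures were then raised by 9.35 °C to match UV melts.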

[2] = folding enthalpy; higher = less favourable; fluorescence melt of hairpins on a sequencing array, two-state fit; conditions: sodium 0.088 M
Outline: as §1

| Sequence | Tm [1] | folding enthalpy [2] |
| --- | --- | --- |
| GTGCCTGGAAACGGGTAC ((.((.(....).)).)) | 44 °C | -18.6 kcal/mol |
| GTGCGACGAAAGTCCAC (((.(((....)))))) | 52 °C | -29.4 kcal/mol |
| GTGCGAGGAAACCCGCAC (((((.(....).))))) | 58.1 °C | -34.6 kcal/mol |
| GTGCGCCGAAAGGCCAC (((.(((....)))))) | 58.6 °C | -21.3 kcal/mol |
| GTGCGCCGAAAGGCCCAC (((.(((....))).))) | 48.5 °C | -24.4 kcal/mol |
| GTGCGCGAAAGCGAACAC ((((((....)))..))) | 58.5 °C | -12.6 kcal/mol |
| GTGCGCGAAAGCGACAC ((((((....))).))) | 63.8 °C | -16.9 kcal/mol |
| GTGCGCGGAAACGTGCAC ((((.((....)).)))) | 67.5 °C | -35.4 kcal/mol |
| GTGCGTACGAAAGTACAC (((..(((....)))))) | 54.1 °C | -10.5 kcal/mol |
| GTGCGTCGAAAGACACAC (((.(((....))).))) | 53.5 °C | -39 kcal/mol |
| GTGCGTCGAAAGACCAC (((.(((....)))))) | 56.2 °C | -29.6 kcal/mol |
| GTGCGTGCGAAAGCACAC (((..(((....)))))) | 63.5 °C | -9.15 kcal/mol |
| GTGCGTGGAAACGCGCAC (((((.(....).))))) | 65.6 °C | -23.7 kcal/mol |
| GTGCGTTCGAAAGAACAC (((..(((....)))))) | 54.1 °C | -11.7 kcal/mol |
| GTGCTACCGAAAGGTCAC (((..(((....)))))) | 37 °C | -15.5 kcal/mol |
| GTGCTAGGAAACCAGCAC (((((.(....).))))) | 49.9 °C | -37 kcal/mol |
| GTGCTCACGAAAGTGCAC (((..(((....)))))) | 48.3 °C | -19.9 kcal/mol |
| GTGCTGCGAAAGCACAC (((.(((....)))))) | 55.3 °C | -19.4 kcal/mol |
| GTGCTGCGAAAGCACCAC (((.(((....))).))) | 52.6 °C | -15 kcal/mol |
| GTGCTGGCGAAAGCCCAC (((..(((....)))))) | 49.3 °C | -10.3 kcal/mol |
| GTGCTGGGAAACTAGCGC (.(((.(....).))).) | 45.5 °C | -29.7 kcal/mol |
| GTGCTGGGAAACTGGCAC ((((..(....)..)))) | 49.7 °C | -26.2 kcal/mol |
| GTGCTTCGAAAGAAACAC (((.(((....))).))) | 45.6 °C | -36 kcal/mol |

| Sequence | Tm [1] | folding enthalpy [2] |
| --- | --- | --- |
| GTGCTTCGAAAGAACAC (((.(((....)))))) | 42.8 °C | -32.1 kcal/mol |
| GTGCTTGGAAACAAACAC (((.(((....))).))) | 39.1 °C | -28.9 kcal/mol |
| GTGCTTGGAAACAAGTGC (..((((....))))..) | 43 °C | -21 kcal/mol |
| GTGCTTGGAAACGAGTAC ((.((.(....).)).)) | 35 °C | -19.3 kcal/mol |
| GTGGAAGGAAACTTCCGC (.(((((....))))).) | 51.1 °C | -24.1 kcal/mol |
| GTGGAAGGAAACTTTCGC (.(.(((....))).).) | 30 °C | -20 kcal/mol |
| GTGGACCGAAAGGTTCAC (((.(((....))).))) | 59.8 °C | -36.7 kcal/mol |
| GTGGACGAAAGTCCCAC ((((((....))).))) | 48.8 °C | -12.1 kcal/mol |
| GTGGACGAAAGTCGACAC ((((((....)))..))) | 47.5 °C | -21.8 kcal/mol |
| GTGGACGAAAGTCTTCAC ((((((....)))..))) | 32.4 °C | -12.8 kcal/mol |
| GTGGACGGAAACGTCTAC ((.((((....)))).)) | 52.2 °C | -24.9 kcal/mol |
| GTGGACGGAAACGTCTGC (..((((....))))..) | 49.2 °C | -15.8 kcal/mol |
| GTGGACTCGAAAGAGCAC (((..(((....)))))) | 39.7 °C | -21.4 kcal/mol |
| GTGGAGCGAAAGCTTCAC (((.(((....))).))) | 58.1 °C | -35.6 kcal/mol |
| GTGGAGGGAAACCTCTAC ((.((((....)))).)) | 46.7 °C | -25.7 kcal/mol |
| GTGGAGGGAAACTTCCAC (((((.(....).))))) | 47.3 °C | -30.4 kcal/mol |
| GTGGAGTCGAAAGACCAC (((..(((....)))))) | 44.9 °C | -20.6 kcal/mol |
| GTGGATCCGAAAGGACAC (((..(((....)))))) | 39.4 °C | -23.3 kcal/mol |
| GTGGATCGAAAGATGCAC (((.(((....))).))) | 55.9 °C | -45.9 kcal/mol |
| GTGGATCGAAAGATTCAC (((.(((....))).))) | 53.8 °C | -38.2 kcal/mol |
| GTGGATGAAAATCCAC ((((((....)))))) | 59.9 °C | -33.9 kcal/mol |
| GTGGATGGAAACGTCTAC ((.((.(....).)).)) | 32.5 °C | -19.8 kcal/mol |
| GTGGCAGGAAACTGCCGC (.(((((....))))).) | 61.1 °C | -18.3 kcal/mol |

| Sequence | Tm [1] | folding enthalpy [2] |
| --- | --- | --- |
| GTGGCAGGAAACTGCTAC ((.((((....)))).)) | 53.1 °C | -26.4 kcal/mol |
| GTGGCCGAAAGGCACCAC ((((((....)))..))) | 43.6 °C | -12.3 kcal/mol |
| GTGGCCGAAAGGCCGCAC ((((((....)))..))) | 62.9 °C | -9.1 kcal/mol |
| GTGGCCGAAAGGCTCCAC ((((((....)))..))) | 39 °C | -11.4 kcal/mol |
| GTGGCCGAAAGGCTGCAC ((((((....)))..))) | 46.7 °C | -12.4 kcal/mol |
| GTGGCCGGAAACGGCTGC (..((((....))))..) | 51.9 °C | -13 kcal/mol |
| GTGGCGCGAAAGCGCAC (((.(((....)))))) | 57.6 °C | -8.04 kcal/mol |
| GTGGCTACGAAAGTACAC (((..(((....)))))) | 32.9 °C | -11.3 kcal/mol |
| GTGGCTGGAAACAGCCGC (.(((((....))))).) | 63 °C | -17.4 kcal/mol |
| GTGGCTGGAAACAGCTGC (..((((....))))..) | 47.4 °C | -15.6 kcal/mol |
| GTGGGACCGAAAGGTCAC (((..(((....)))))) | 64.2 °C | -19.5 kcal/mol |
| GTGGGACGAAAGTCCAC (((.(((....)))))) | 55.9 °C | -13.2 kcal/mol |
| GTGGGACGAAAGTCGCAC (((.(((....))).))) | 66.3 °C | -38.6 kcal/mol |
| GTGGGAGGAAACTCCCAC (((((((....))))))) | 67.2 °C | -32.1 kcal/mol |
| GTGGGAGGAAACTCTCGC (.(.(((....))).).) | 37.2 °C | -30.2 kcal/mol |
| GTGGGCGAAAGCCAACAC ((((((....)))..))) | 53.5 °C | -15 kcal/mol |
| GTGGGCGAAAGCCACCAC ((((((....)))..))) | 47.2 °C | -12.7 kcal/mol |
| GTGGGCGAAAGCCAGCAC ((((((....)))..))) | 46.5 °C | -12.8 kcal/mol |
| GTGGGCGAAAGCCCCAC ((((((....))).))) | 60.2 °C | -11.3 kcal/mol |
| GTGGGCGAAAGCCGTCAC ((((((....)))..))) | 36.9 °C | -13.2 kcal/mol |
| GTGGGCGGAAACACCCAC (((((.(....).))))) | 53.1 °C | -43.3 kcal/mol |
| GTGGGCGGAAACGTCCAC ((((.((....)).)))) | 64.7 °C | -41.7 kcal/mol |
